CCR6 antagonist: blocks CCL20-driven beta-arrestin recruitment at human CCR6; CHO-K1 CCR6 PathHunter beta-arrestin, luminescence, CCL20-stimulated; inhibition, % at 20 µM; 340,000 tested, 0.49% active; P51684; AID 493098;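 active = compounds whose inhibition of the agonist-driven luminescence signal at 20 µM reaches about 50%, limit read from the data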;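 note: cells stimulated with CCL20 at 14 nM final; plate controls were DMSO with CCL20 for no effect and DMSO without agonist for full effect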
APJ antag: blocks the human apelin receptor APJ. CHO-K1 APJ beta-arrestin complementation, luminescence. P35414. inhibition, % at 20 µM. 330,000 tested, 0.32% active;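 active = inhibition above about 40% at 20 µM, limit read from the data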;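 note: cells challenged with 10 nM apelin-13 agonist together with compound; plate controls were apelin-13 plus DMSO wells for no effect and DMSO wells lacking apelin-13 for full effect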
m5-HT2A agonist: activates the mouse 5-HT2A serotonin receptor | P35363 | CHO-K1 mHTR2A beta-arrestin complementation, luminescence; percent of 30 µM serotonin response | activation, % at 7.6 µM | 360,000 tested, 0.66% active;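 active = activation above a run cutoff, the mean activation of all tested compounds plus 3 SD, cut at about 14% in these data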;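 note: 0% = plate median of compound wells and 100% = 30 µM serotonin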
Target sequence (P35363 whole entry, looked up): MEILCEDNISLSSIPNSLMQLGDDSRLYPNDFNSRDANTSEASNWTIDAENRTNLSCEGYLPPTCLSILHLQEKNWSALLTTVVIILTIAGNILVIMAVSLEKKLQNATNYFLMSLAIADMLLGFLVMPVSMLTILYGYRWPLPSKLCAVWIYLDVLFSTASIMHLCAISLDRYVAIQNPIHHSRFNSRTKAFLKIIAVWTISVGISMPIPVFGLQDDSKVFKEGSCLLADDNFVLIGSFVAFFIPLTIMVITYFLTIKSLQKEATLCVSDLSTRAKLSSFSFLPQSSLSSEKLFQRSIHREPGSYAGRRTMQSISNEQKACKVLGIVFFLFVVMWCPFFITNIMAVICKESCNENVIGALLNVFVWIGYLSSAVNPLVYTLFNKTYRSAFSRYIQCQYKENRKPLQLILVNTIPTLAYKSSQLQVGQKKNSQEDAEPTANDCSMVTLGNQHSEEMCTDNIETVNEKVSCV
CXCR6 inh: inhibitors of human CXCR6 receptor | CHO-K1 PathHunter CXCR6 beta-arrestin, luminescence | inhibition, % at 20 µM | 360,000 tested, 0.36% active | AID 602244; in the data active = inhibition above about 34%, passing the limit was not always enough;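 note: antagonist mode with CXCL16 agonist at 10 nM final; 0% = 10 nM CXCL16 with DMSO and 100% = unstimulated wells without agonist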
NTR1 ag: NTR1 (human) agonism. P30989. NTR1-U2OS beta-arrestin-GFP spot imaging, agonist mode. activation, % at 20 µM. 330,000 tested, 0.17% active;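 active = activation at or above 40% of the spot to cytoplasm intensity ratio, with at least 20 cells analyzed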;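 note: 0% = DMSO without peptide and 100% = 100 nM NTR1 peptide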
APJ agonist: activates the human apelin receptor APJ | P35414 | CHO-K1 APJ PathHunter beta-arrestin, luminescence; 0% DMSO wells, 100% apelin | activation, % at 20 µM | 330,000 tested, 0.11% active | AID 2520;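 active = activation more than six SD over the plate average, tested at 20 µM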;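 note: 0% = DMSO alone and 100% = apelin-13 at 10 nM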
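Test system: CHO-K1 APJ beta-arrestin complementation cell line | Compound: Single test compound dose, 20 µM final, 1% DMSO | Incubation: Compound 90 min 25 °C, reagent 1 h | Measured by: beta-gal luminescence | Read-out basis: APJ–arrestin association signal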
APJ ag conf: APJ receptor agonism confirmation | 310 tested, 10% active | activation, % at 20 µM | AID 2764 | CHO-K1 APJ PathHunter beta-arrestin, luminescence | shares compounds with APJ agonist;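 active = activation above 40%, taking the highest of four retests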;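 note: plate controls were DMSO wells for no effect and apelin-13 at 10 nM for full effect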
Numbers without * were called inactive; · = no result given. Sampled rows, rich in hits. Any-hit rate of the full collection: about 1.5%.

SMILES	CCR6 antagonist	APJ antag	m5-HT2A agonist	CXCR6 inh	NTR1 ag	APJ agonist	APJ ag conf
N#Cc1c(N)n(-c2ccc(N)cc2)c2nc3ccccc3nc12	12	5	-5	2	0	-3	·
Cc1ccc(S(=O)(=O)N2C(=O)CCC2C(=O)O/N=C(\N)c2cccc([N+](=O)[O-])c2)cc1 (centres undefined)	-41	-132	2	-36	2	37*	23
CNC(=O)c1nc[nH]c1C(=O)NC	1	5	0	-8	-1	1	·
COc1ccccc1C/C(N)=N/OC(=O)c1cccc([N+](=O)[O-])c1	-17	-95	-9	-11	2	11*	37
COc1ccc(/C(N)=N/OC(=O)c2cccs2)cc1OC	-5	-72	-2	-15	-1	18*	26
COCCCNC(=O)CSc1nc2ccccc2c(=O)n1CCCN1CCCCC1	10	-6	-12	3	0	-1	·
Cc1ccc(S(=O)(=O)N2C(=O)CCC2C(=O)O/N=C(\N)c2ccc([N+](=O)[O-])cc2)cc1 (centres undefined)	-26	-134	6	-17	0	36*	20
CC(=O)OCCNc1cc(N2CCN(C)CC2)c2noc3c2c1C(=O)c1ccccc1-3	44	·	13	15	·	·	·
O=C(CNC(=O)c1cccs1)N/N=C/c1c(F)cccc1Cl	11	1	7	-6	0	-3	·
O=C(Cn1cc(Br)ccc1=O)Nc1ccc2c(c1)OCO2	-13	5	-4	2	-2	-4	·
Cc1ccc(NC(=O)C/C(N)=N/OC(=O)c2ccccc2)cc1	-30	-22	-2	-13	-1	11*	16
O=S(=O)(c1ccccc1)N1CCN(S(=O)(=O)c2ccc(F)cc2)CC1	8	0	6	-8	0	-5	·
CN(Cc1ccco1)C(=O)CSc1nn2c(=O)c(C(C)(C)C)nnc2s1	6	3	4	-5	3	-1	·
COc1ccc(C(=O)O/N=C(\N)Cc2ccc(Cl)cc2)cc1OC	-7	-57	-4	-2	2	12*	24
COc1ccc(C(=O)O/N=C(\N)Cc2ccc([N+](=O)[O-])cc2)c(OC)c1	-12	-24	4	-10	1	21*	32
COc1ccc(CNC(=S)NCc2ccc(Cl)cc2)cc1OC	-3	5	-5	-4	-1	-3	·
CCCCN(C)CCn1c(=S)[nH]c2cc(OCC)c(OCC)cc2c1=O	11	-25	-5	-4	3	54*	23
COc1cccc(C(CNC(=O)c2ccc(Cl)c(S(=O)(=O)N3CCCC3)c2)N(C)C)c1 (centres undefined)	15	-4	-11	-1	0	-1	·
Cc1cc(Cl)ccc1OCC(=O)NC1CCCC1	8	-8	5	-3	-1	-4	·
COC(=O)CCCC(=O)N1CCCC(N(C)CCc2ccccc2)C1 (centres undefined)	14	6	-3	6	-1	-2	·
O=[N+]([O-])c1ccc2nc(-c3ccc(Cl)cc3)[nH]c2c1	-24	-15	-2	-6	-4	14*	31
COc1ccc(NC(=O)CN2C(=O)NC(C)(C3CC3)C2=O)c(OC)c1 (centres undefined)	5	2	-2	-4	3	-4	·
Cc1cc2nc(C(C)(C)C)c(CC3CCCCC3)n2c(C)c1Br	·	·	-1	-9	·	·	·
COC(=O)c1cc(F)c(-n2cncn2)c(F)c1	-11	-4	4	0	-1	-5	·
COc1ccc2oc(C(=O)Nc3ccc(S(=O)(=O)N(C)C4CCN(C)CC4)cc3)c(C)c2c1	-1	4	-7	-13	11	51*	12
SMILES	CCR6 antagonist	APJ antag	m5-HT2A agonist	CXCR6 inh	NTR1 ag	APJ agonist	APJ ag conf
CCOC(=O)c1c(CSc2ccccc2)oc2ccc(O)cc12	19	-1	5	4	12	-5	·
CCCCc1ccc(NC(=O)CSC2=NN3CCCC(=O)N=C3S2)cc1	-3	-12	1	-5	2	5	·
O=C(CSc1n[nH]c(=O)n1C1CC1)Nc1cc(Cl)ccc1Oc1ccccc1	-5	-16	11	-11	4	12*	20
N#CC1=C(SCC(=O)NC2CC2)NC(=O)C(C#N)C12CCCCC2 (centres undefined)	1	0	5	8	-1	-4	·
O=C(CC1NC(=O)NC1=O)Nc1ccc(Cl)cc1 (centres undefined)	-20	-2	3	1	8	-4	·
Cc1cc(C)nc(/N=C(\N)Nc2ccc(OCCC(C)C)cc2)n1	-1	-3	-3	-3	8	16*	7
COc1ccc(/C(N)=N/OC(=O)c2ccc([N+](=O)[O-])c(C)c2)cc1OC	-13	-14	-2	-13	4	11*	10
N#C/C(=C\c1ccc([N+](=O)[O-])o1)c1nc2ccccc2[nH]1	3	-15	·	·	-4	42*	6
COc1ccc(OCC(=O)N/N=C2\CCc3ccccc32)cc1	6	12	-5	-10	-1	-3	·
Cc1ccc2nc(/C(C#N)=C\c3ccc([N+](=O)[O-])o3)[nH]c2c1	-21	-45	12	-1	-3	95*	13
CCCCN1CC(N2CCCCC2)CS1(=O)=O (centres undefined)	·	·	7	4	·	·	·
Cc1ccc(C(=O)N2CCN(c3ncnc4c3cnn4-c3ccccc3)CC2)cc1	·	-20	3	-9	22	32*	-2
COC(=O)c1ccc2c(=O)n(CCCCCC(=O)N3CCN(c4ccc(F)cc4)CC3)c(=O)[nH]c2c1	-8	-35	2	-10	32	47*	35
CC(=O)c1c(C)[nH]c(C(=O)OCc2cc(-c3ccco3)on2)c1C	8	8	12	2	-1	13*	4
CC(C)C(NC(=O)/C(=C/c1ccco1)NC(=O)c1ccc(Br)o1)C(=O)O (centres undefined)	-4	0	4	7	-1	-2	·
COc1ccc(C/C(N)=N/OC(=O)c2cccc([N+](=O)[O-])c2)cc1	-3	-56	-1	-19	0	18*	19
COc1ccc(N(CC(=O)Nc2ccccc2OC)S(=O)(=O)c2ccc(OC)c(OC)c2)cc1	17	-4	8	6	2	-4	·
COc1ccccc1N=c1c2c([N+](=O)[O-])cc([N+](=O)[O-])cc2n(O)n1-c1ccccc1OC	·	-22	·	·	0	15*	17
